Measurements from ChEMBL document CHEMBL1124918, “Synthesis and evaluation of alpha-[[(2-haloethyl)amino]methyl]-2- nitro-1H-imidazole-1-ethanols as prodrugs of alpha-[(1-aziridinyl)methyl]-2- nitro-1H-imidazole-1-ethanol (RSU-1069) and its analogues which are radiosensitizers and bioreductively activated cytotoxins” (J Med Chem, 1990).

Columns and labels:
[1] = Half-life at pH of 7.0 at 4 degree Centigrade; type: ADME; details: pH 7
In short: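 Agent (0.2–0.5 mM) incubated in PBS at pH 7.0 and 4 °C, with pH adjusted right after the solution was made. Aliquots taken at set times were analysed by isocratic HPLC on a CN column, with UV detection at 313 nm. Mobile phase was 10–25% methanol in 10 mM KH2PO4, pH 3.0, at 2 mL min⁻¹. Half-life came from loss of parent compound.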

Mus musculus [2] = assay: Maximum tolerated dose was determined for compound administered intraperitoneally in C3H/He mice; type: functional
In short: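 Female C3H/He mice, 8–12 weeks old, bearing KHT sarcoma. Given ip within 10 min, 0.5 mL/25 g (1 mL/25 g if solubility-limited). Escalating single doses to groups of 2–3 mice; MTD is the highest dose without severe or persistent clinical signs or death within 24 h.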

V79 [3] = assay: Concentration which reduced survival to 1% following incubation 3 hours with V79 mammalian cells under hypoxic (Cnitrogen) conditions; type: functional, cell-based; details: Cricetulus griseus
In short: (§1)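 Chinese hamster V79-379A cells, 1.5 × 10⁶ per glass bottle, grown to confluency over 48 h. Exposed for 3 h at 37 °C to a range of agent concentrations in growth medium (pH 7.4), under aerobic or hypoxic conditions. Cells then trypsinized, diluted and plated for colony formation. The ratio is aerobic over hypoxic concentration.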

[4] = Ratio of concentration which reduced V79 cell survival to 1% under aerobic conditions to that of hypoxic conditions; type: functional; in short: as §1
[5] = Half-life at pH of 5.5-6.0 at 23 degree Centigrade; type: ADME; details: pH 5.5
In short: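 Agent (0.2–0.5 mM) incubated in PBS, with or without NaHCO₃ (24–107 mM), pH adjusted right after preparation, at 23 °C. Aliquots taken over time and checked for loss by isocratic HPLC on a CN column, UV at 313 nm. Mobile phase was 10–25% methanol in 10 mM KH₂PO₄, pH 3.0.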

V79 [6] = assay: Concentration which reduced survival to 1% following incubation 3 hours with V79 mammalian cells under aerobic (Cair) conditions; type: functional, cell-based; details: Cricetulus griseus; in short: as §1
[7] = Half-life at pH of 5.5-6.0 at 4 degree Centigrade; details: pH 5.5-6.0
Mus musculus [8] = assay: Maximum tolerated dose was determined for compound administered intraperitoneally as a suspension in arachis oil in C3H/He mice; type: functional

Row | SMILES | MTD (Mus musculus [2]) [mM/kg] | Concentration (V79 [3]) [mM] | Ratio [4] | Concentration (V79 [6]) [mM] | further results
1 | Br.C[C@@H](Br)[C@@H](C)NCC(O)Cn1ccnc1[N+](=O)[O-] (some centres undefined) | 1 |  |  |  | half-life [1]: 30 min
2 | Br.O=[N+]([O-])c1nccn1CC(O)CNCCBr (centres undefined) | 1 | 0.09 | 25.5 | 2.3 | half-life [5]: 30 min
3 | Cl.F.O=[N+]([O-])c1nccn1CC(O)CNCCF (centres undefined) |  | 2.5 | 14 | 35 | 
4 | Br.CC(C)(Br)C(C)(C)NCC(O)Cn1ccnc1[N+](=O)[O-] (centres undefined) | 0.7 |  |  |  | half-life [7]: < 2 min
5 | O=[N+]([O-])c1nccn1CC(O)CNCCO (centres undefined) |  | 3.5 | 20 | 70 | 
6 | C[C@@H](Cl)[C@@H](C)NCC(O)Cn1ccnc1[N+](=O)[O-].Cl (some centres undefined) | 3 |  |  |  | half-life [5]: 120 min
7 | CC1(C)N(CC(O)Cn2ccnc2[N+](=O)[O-])C1(C)C (centres undefined) |  |  |  |  | MTD (Mus musculus [8]): 1.5 mM/kg
8 | C[C@@H]1[C@H](C)N1CC(O)Cn1ccnc1[N+](=O)[O-] (some centres undefined) | 3 |  |  |  | 
9 | Br.CC(C)(CBr)NCC(O)Cn1ccnc1[N+](=O)[O-] (centres undefined) | 1 |  |  |  | half-life [7]: < 5 min
10 | I.O=[N+]([O-])c1nccn1CC(O)CNCCI (centres undefined) |  | 0.08 | 30 | 2.4 | 
11 | CCNCC(O)Cn1ccnc1[N+](=O)[O-] (centres undefined) | 3.9 |  |  |  | 
12 | Cl.O=[N+]([O-])c1nccn1CC(O)CNCCCl (centres undefined) | 1.5 | 0.35 | 14.3 | 5 | half-life [1]: ~280 min; half-life [5]: > 300 min
13 | CC(C)(CCl)NCC(O)Cn1ccnc1[N+](=O)[O-].Cl (centres undefined) | 0.8 |  |  |  | half-life [7]: 76 min
14 | CC(C)(Cl)C(C)(C)NCC(O)Cn1ccnc1[N+](=O)[O-].Cl (centres undefined) | 1.3 |  |  |  | half-life [7]: < 2 min
15 | O=[N+]([O-])c1nccn1CC(O)CN1CC1 (centres undefined) | 0.4 | 0.003 | 100 | 0.3 | 
